Four compounds from ChEMBL document CHEMBL4321831, “Vaccine Adjuvants Derivatized from Momordica Saponins I and II” (J Med Chem, 2019) can be followed below.

Active and inactive are the calls of the source. The calls are words filed in the database; no cut-off is given here.

Data set [1] concerns Mus musculus. The data set can be described thus: Immuno-adjuvant activity in OVA-immunized BALB/c mouse assessed as potentiation of antibody response to OVA by measuring increase in serum anti-OVA IgG activity at 100 ug, sc administered immediately and on day 14, 28 and measured at week 2 to 6 by ELISA. It is filed as functional, organism-based. In a few lines:
(§1)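 Female BALB/c mice (8–10 weeks, six per group) got sc OVA (20 μg) plus adjuvant (100 μg) on days 0, 14 and 28. Tail-vein serum was taken before each dose and 2 weeks after the last. ELISA plates were coated with OVA (0.1 μg/mL) in borate-buffered saline, pH 8.2. Serial 2-fold serum dilutions were run in duplicate, detected with HRP anti-mouse IgG/IgG1/IgG2a and o-phenylenediamine, and read at 490 nm.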

Data set [2] deals with Mus musculus. Put plainly: Immuno-adjuvant activity in recombinant Porphyromonas gingivalis HagB-immunized BALB/c mouse assessed as potentiation of antibody response to rHagB by measuring serum anti-rHagB IgG1 activity at 100 ug, sc administered immediately and on day 14, 28 and measured at week 6 by ELISA. In kind it is functional, organism-based.
Data set [3] deals with Mus musculus. Put plainly: Immuno-adjuvant activity in OVA-immunized BALB/c mouse assessed as potentiation of antibody response to OVA by measuring increase in serum anti-OVA IgG1 activity at 100 ug, sc administered immediately and on day 14, 28 and measured at week 2 to 4 by ELISA. It is filed as functional, organism-based. In a few lines:
as §1

Data set [4] has as its system Mus musculus. Put plainly: Immuno-adjuvant activity in OVA-immunized BALB/c mouse assessed as potentiation of antibody response to OVA by measuring serum anti-OVA IgG1 level at 100 ug, sc administered immediately and on day 14, 28 and measured at week 6 by ELISA (reference value: 113 +/- 37 ug/ml). It is filed as functional. In a few lines: as §1
The test system of data set [5] is Mus musculus. The data set can be described thus: Immuno-adjuvant activity in recombinant Porphyromonas gingivalis HagB-immunized BALB/c mouse assessed as potentiation of antibody response to rHagB by measuring increase in serum anti-rHagB IgG activity at 100 ug, sc administered immediately and on day 14, 28 and measured at week 6 by ELISA. In kind it is functional, organism-based.

Data set [6] in a line: Toxicity in OVA-immunized BALB/c mouse assessed as changes in body weight at 100 ug, sc administered immediately and on day 14, 28 and measured at week 6. It is filed as organism-based. The following applies: in vivo. In a few lines:
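Female BALB/c mice (8–10 weeks, six per group) received sc OVA (20 μg) with adjuvant (100 μg) on days 0, 14 and 28. Body weight was recorded before each immunization and 2 weeks after the final one.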

Data set [7] deals with Mus musculus. The data set can be described thus: Immuno-adjuvant activity in OVA-immunized BALB/c mouse assessed as potentiation of antibody response to OVA by measuring increase in serum anti-OVA IgG2a activity at 100 ug, sc administered immediately and on day 14, 28 and measured at week 4 to 6 by ELISA. It is filed as functional, organism-based. A digest of the protocol:
as §1

In data set [8] the test system is Mus musculus. The data set can be described thus: Immuno-adjuvant activity in OVA-immunized BALB/c mouse assessed as potentiation of antibody response to OVA by measuring serum anti-OVA IgG2a level at 100 ug, sc administered immediately and on day 14, 28 and measured at week 6 by ELISA (reference value: 0.1 ug/ml). It is filed as functional. A digest of the protocol:
as §1

Data set [9] relates to Mus musculus. The data set can be described thus: Immuno-adjuvant activity in recombinant Porphyromonas gingivalis HagB-immunized BALB/c mouse assessed as potentiation of antibody response to rHagB by measuring increase in serum anti-rHagB IgG1 activity at 100 ug, sc administered immediately and on day 14, 28 and measured at week 2 to 4 by ELISA. In kind it is functional, organism-based.

Data set [10] concerns Mus musculus. Put plainly: Immuno-adjuvant activity in OVA-immunized BALB/c mouse assessed as potentiation of antibody response to OVA by measuring ratio of serum anti-OVA IgG2a to serum anti-OVA IG1 level at 100 ug, sc administered immediately and on day 14, 28 and measured at week 6 by ELISA. It is filed as functional.
Data set [11] has as its system Mus musculus. The data set can be described thus: Immuno-adjuvant activity in recombinant Porphyromonas gingivalis HagB-immunized BALB/c mouse assessed as potentiation of antibody response to rHagB by measuring increase in serum anti-rHagB IgG activity at 100 ug, sc administered immediately and on day 14, 28 and measured at week 2 to 4 by ELISA. It is filed as functional, organism-based.

Data set [12] relates to Mus musculus. Put plainly: Immuno-adjuvant activity in OVA-immunized BALB/c mouse assessed as potentiation of antibody response to OVA by measuring serum anti-OVA IgG2a activity at 100 ug, sc administered immediately and on day 14, 28 and measured at week 2 by ELISA. In kind it is functional, organism-based. A digest of the protocol: as §1
A short description of data set [13]: Acute toxicity in BALB/c mouse assessed as mouse survival at 100 to 200 ug, sc measured after 5 days. It is filed as organism-based. The following applies: in vivo. In a few lines: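 Female BALB/c mice, 10 weeks old, 5 per group, given a single subcutaneous injection in the neck of adjuvant in 0.1 mL PBS at doses from 100 to 5000 μg, with untreated controls. Survival was counted 5 days after injection. Surviving mice were checked through day 7 for fur condition, behaviour, lethargy and lesion formation.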

Data set [14] relates to Mus musculus. The data set can be described thus: Immuno-adjuvant activity in recombinant Porphyromonas gingivalis HagB-immunized BALB/c mouse assessed as potentiation of antibody response to rHagB by measuring increase in serum anti-rHagB IgG2a activity at 100 ug, sc administered immediately and on day 14, 28 and measured at week 2 to 4 by ELISA. It is filed as functional, organism-based.

In data set [15] the test system is Mus musculus. Put plainly: Immuno-adjuvant activity in recombinant Porphyromonas gingivalis HagB-immunized BALB/c mouse assessed as potentiation of antibody response to rHagB by measuring serum anti-rHagB IgG2a activity at 100 ug, sc administered immediately and on day 14, 28 and measured at week 6 by ELISA. It is filed as functional, organism-based.
Data set [16] relates to Mus musculus. Put plainly: Immuno-adjuvant activity in OVA-immunized BALB/c mouse assessed as potentiation of antibody response to OVA by measuring increase in serum anti-OVA IgG activity at 100 ug, sc administered immediately and on day 14, 28 and measured at week 4 to 6 by ELISA. In kind it is functional, organism-based. A digest of the protocol:
as §1

Data set [17] concerns Mus musculus. Put plainly: Immuno-adjuvant activity in OVA-immunized BALB/c mouse assessed as potentiation of antibody response to OVA by measuring increase in serum anti-OVA IgG1 activity at 100 ug, sc administered immediately and on day 14, 28 and measured at week 6 by ELISA. In kind it is functional, organism-based. In a few lines:
as §1

For data set [18], the system named is Mus musculus. Put plainly: Immuno-adjuvant activity in OVA-immunized BALB/c mouse assessed as potentiation of antibody response to OVA by measuring increase in serum anti-OVA IgG activity at 100 ug, sc administered immediately and on day 14, 28 and measured at week 2 to 4 by ELISA. In kind it is functional, organism-based. In a few lines:
as §1

Data set [19] relates to Mus musculus. Put plainly: Immuno-adjuvant activity in OVA-immunized BALB/c mouse assessed as potentiation of antibody response to OVA by measuring serum anti-OVA IgG activity at 100 ug, sc administered immediately and on day 14, 28 and measured at week 6 by ELISA. In kind it is functional, organism-based. In a few lines: as §1

For the compound `C[C@@H]1O[C@@H](O[C@H]2[C@H](O)[C@@H](C(=O)O)O[C@@H](O[C@H]3CC[C@]4(C)[C@H]5CC=C6[C@H]7CC(C)(C)CC[C@]7(C(=O)O[C@@H]7O[C@H](C)[C@H](O)[C@H](O)[C@H]7O[C@@H]7O[C@@H](C)[C@H](O[C@@H]8OC[C@@H](O)[C@H](O)[C@H]8O)[C@@H](O[C@@H]8O[C@H](CO)[C@@H](O)[C@H](O[C@@H]9OC[C@@H](O)[C@H](O)[C@H]9O)[C@H]8O)[C@H]7O)CC[C@@]6(C)[C@]5(C)CC[C@H]4[C@]3(C)C=O)[C@@H]2O[C@@H]2O[C@H](CO)[C@H](O)[C@H](O)[C@H]2O)[C@H](O)[C@H](O)[C@H]1O`, the outcome in the data set with Mus musculus [1], with Mus musculus [2], with Mus musculus [5], in the data set on Mus musculus [7] and with Mus musculus [12] was inactive. Moreover, the result with Mus musculus [3], in the data set with Mus musculus [9] and with Mus musculus [11] was Active. The figures for the Activity (in the data set on Mus musculus [4]; in [6]; in the data set with Mus musculus [8]) were 233 µg/mL, “Non-Toxic” and 0.2 µg/mL, respectively. Also, the Ratio in the data set on Mus musculus [10] was under 0.001.
Consider `CC1(C)CC[C@]2(C(=O)O[C@@H]3O[C@H](CO)[C@@H](O)[C@H](O[C@@H]4O[C@H](CO)[C@@H](O)[C@H](O[C@@H]5O[C@H](CO)[C@@H](O)[C@H](O[C@@H]6O[C@H](CO)[C@@H](O)[C@H](O[C@@H]7O[C@H](CO)[C@@H](O)[C@H](O)[C@H]7O)[C@H]6O)[C@H]5O)[C@H]4O)[C@H]3O)[C@H](O)C[C@]3(C)C(=CC[C@@H]4[C@@]5(C)CC[C@H](O[C@@H]6O[C@H](CO)[C@@H](O)[C@H](O[C@@H]7O[C@H](CO)[C@@H](O)[C@H](O[C@@H]8O[C@H](CO)[C@@H](O)[C@H](O)[C@H]8O)[C@H]7O)[C@H]6O)[C@@](C)(C=O)[C@@H]5CC[C@]43C)[C@H]2C1`, for which the survival at 120 h in data set [13] stood at 0%.
In the case of `CCCCCCCCCCCCNC(=O)[C@H]1O[C@@H](O[C@H]2CC[C@]3(C)[C@H]4CC=C5[C@H]6CC(C)(C)CC[C@]6(C(=O)O[C@@H]6O[C@H](C)[C@H](O)[C@H](O)[C@H]6O[C@@H]6O[C@@H](C)[C@H](O[C@@H]7OC[C@@H](O)[C@H](O)[C@H]7O)[C@@H](O[C@@H]7O[C@H](CO)[C@@H](O)[C@H](O[C@@H]8OC[C@@H](O)[C@H](O)[C@H]8O)[C@H]7O)[C@H]6O)[C@H](O)C[C@@]5(C)[C@]4(C)CC[C@H]3[C@]2(C)C=O)[C@H](O[C@@H]2O[C@H](CO)[C@H](O)[C@H](O)[C@H]2O)[C@@H](O[C@@H]2O[C@@H](C)[C@H](O)[C@@H](O)[C@H]2O)[C@@H]1O`, the outcome in the data set on Mus musculus [2], in the data set with Mus musculus [5], in the data set on Mus musculus [15], in the data set on Mus musculus [7] and with Mus musculus [12] was inactive. For the same compound, the result in the data set on Mus musculus [3], in the data set with Mus musculus [14], with Mus musculus [16], in the data set with Mus musculus [9], with Mus musculus [17] and with Mus musculus [11] was Active. Besides, the Activity was 869 µg/mL with Mus musculus [4], “Non-Toxic” in [6] and 1 µg/mL with Mus musculus [8]. In the data set on Mus musculus [10], the Ratio is reported as under 0.001.
On to `C[C@@H]1O[C@@H](O[C@H]2[C@H](O)[C@@H](C(=O)O)O[C@@H](O[C@H]3CC[C@]4(C)[C@H]5CC=C6[C@H]7CC(C)(C)CC[C@]7(C(=O)O[C@@H]7O[C@H](C)[C@H](O)[C@H](O)[C@H]7O[C@@H]7O[C@@H](C)[C@H](O[C@@H]8OC[C@@H](O)[C@H](O)[C@H]8O)[C@@H](O[C@@H]8O[C@H](CO)[C@@H](O)[C@H](O[C@@H]9OC[C@@H](O)[C@H](O)[C@H]9O)[C@H]8O)[C@H]7O)[C@H](O)C[C@@]6(C)[C@]5(C)CC[C@H]4[C@]3(C)C=O)[C@@H]2O[C@@H]2O[C@H](CO)[C@H](O)[C@H](O)[C@H]2O)[C@H](O)[C@H](O)[C@H]1O`, for which the result in the data set on Mus musculus [2], with Mus musculus [5], in the data set with Mus musculus [7], in the data set on Mus musculus [19] and in the data set with Mus musculus [12] was inactive. In addition, the outcome in the data set on Mus musculus [3], in the data set with Mus musculus [18], in the data set with Mus musculus [9] and in the data set on Mus musculus [11] was Active. Further, the Activity in the data set with Mus musculus [4] is 262 µg/mL; in data set [6], “Non-Toxic”; with Mus musculus [8], 0.1 µg/mL. Also, in the data set with Mus musculus [10], the Ratio is on record as under 0.001.
